{"data": "Experimental data collected from several papers", "Mc1r": "Melanocyte-stimulating hormone receptor (Mc1r, Mus musculus, UniProt Q01727)", "PSMB8": "Proteasome subunit beta type-8 (PSMB8, Homo sapiens, UniProt P28062)"}
{"SMILES": "CSCC[C@H](N)C(=O)NCC(=O)N[C@@H](Cc1c[nH]cn1)C(=O)N[C@@H](Cc1ccccc1)C(=O)N[C@@H](CCCNC(=N)N)C(=O)N[C@@H](Cc1c[nH]c2ccccc12)C(=O)N[C@@H](CC(=O)O)C(=O)N[C@@H](CCCNC(=N)N)C(=O)N[C@@H](Cc1ccccc1)C(=O)NCC(=O)O", "target": "Mc1r", "effect on": "reporter gene", "mode": "agonist", "quantity": "EC50", "result": "1590 nM"}
{"SMILES": "CC1=C(/C=C/C(C)=C/C=C/C(C)=C/C=O)C(C)(C)CCC1", "target": "Cellular retinoic acid-binding protein 2 (CRABP2, Homo sapiens, UniProt P29373, L122E/R112L/R133K)", "effect on": "binding", "method": "fluorescence", "quantity": "Kd", "result": "1.36 nM"}
{"SMILES": "Cc1ncc(C(=O)N[C@@H](CC(C)C)C(=O)N[C@@H](CC2CCCC3CCCCC32)C(=O)N[C@H](/C=C/S(C)(=O)=O)Cc2ccc(CN)cc2)s1 (stereo partly shown)", "target": "PSMB8", "effect on": "enzyme activity", "mode": "inhibitor", "notes": "lysate", "quantity": "IC50", "result": "> 10000 nM"}
{"SMILES": "CSCC[C@H](NC(=O)[C@@H](NC(=O)[C@@H](N)Cc1ccc(O)cc1)C(C)C)C(=O)NCC(=O)N[C@@H](Cc1c[nH]cn1)C(=O)N[C@@H](Cc1ccccc1)C(=O)N[C@@H](CCCNC(=N)N)C(=O)N[C@@H](Cc1c[nH]c2ccccc12)C(=O)N[C@@H](CC(=O)O)C(=O)O", "target": "Mc1r", "effect on": "reporter gene", "mode": "agonist", "quantity": "EC50", "result": "430 nM"}
{"SMILES": "CN1CCN(c2ccc(Nc3ncc4cc(C#N)c(=O)n(C5CCCC5)c4n3)cc2)CC1", "target": "Ephrin type-A receptor 1 (EPHA1, Homo sapiens, UniProt P21709)", "effect on": "enzyme activity", "mode": "inhibitor", "quantity": "IC50", "result": "57.6 nM"}
{"SMILES": "Cc1ncc(C(=O)N[C@@H](CC2CCCCC2)C(=O)N[C@@H](CC2CCCCC2)C(=O)N[C@H](/C=C/S(C)(=O)=O)Cc2ccc(CN)cc2)s1", "target": "PSMB8", "effect on": "enzyme activity", "mode": "inhibitor", "notes": "lysate", "quantity": "IC50", "result": "> 10000 nM"}
{"SMILES": "CCCC[C@H](NC(=O)[C@@H](NC(=O)[C@@H](N)Cc1ccc(O)cc1)C(C)C)C(=O)NCC(=O)N[C@@H](Cc1c[nH]cn1)C(=O)N[C@@H](Cc1ccccc1)C(=O)N[C@@H](CCCN=C(N)N)C(=O)N[C@@H](Cc1c[nH]c2ccccc12)C(=O)N[C@@H](CC(=O)O)C(=O)N[C@@H](CCCN=C(N)N)C(=O)N[C@@H](Cc1ccccc1)C(=O)NCC(=O)O", "target": "Mc1r", "effect on": "reporter gene", "mode": "agonist", "quantity": "EC50", "result": "390 nM"}
{"SMILES": "CCCCN1CCC(COC(=O)c2ccc(N)c(OCF)c2)CC1", "target": "Muscarinic acetylcholine receptor M3 (CHRM3, Homo sapiens, UniProt P20309)", "effect on": "cell-free assay", "method": "radioligand", "quantity": "Ki", "result": "1380 nM"}
{"SMILES": "CSCC[C@H](NC(=O)[C@@H](NC(=O)[C@@H](N)Cc1ccc(O)cc1)C(C)C)C(=O)NCC(=O)N[C@@H](Cc1c[nH]cn1)C(=O)N[C@@H](Cc1ccccc1)C(=O)N[C@@H](CCCNC(=N)N)C(=O)N[C@@H](Cc1c[nH]c2ccccc12)C(=O)O", "target": "Mc1r", "effect on": "reporter gene", "mode": "agonist", "quantity": "EC50", "result": "2900 nM"}
{"SMILES": "CC(C)C[C@H](NC(=O)CN1CCOCC1)C(=O)N[C@@H](CC(C)C)C(=O)N[C@H](/C=C/S(C)(=O)=O)Cc1ccc(CN)cc1", "target": "PSMB8", "effect on": "enzyme activity", "mode": "inhibitor", "notes": "lysate", "quantity": "IC50", "result": "> 10000 nM"}
{"SMILES": "CC[C@H](C)[C@H](NC(=O)[C@H](CO)NC(=O)[C@H](Cc1ccc(O)cc1)NC(=O)[C@H](CC(=O)O)NC(=O)[C@H](CO)NC(=O)[C@@H](NC(=O)[C@H](Cc1ccccc1)NC(=O)[C@@H](NC(=O)CNC(=O)[C@H](CCC(=O)O)NC(=O)[C@H](C)NC(=O)[C@@H](N)Cc1ccc(O)cc1)[C@@H](C)O)[C@@H](C)CC)C(=O)N[C@@H](C)C(=O)N[C@@H](CCSC)C(=O)N[C@@H](CC(=O)O)C(=O)N[C@@H](CCCCN)C(=O)N[C@H](C(=O)N[C@@H](Cc1c[nH]cn1)C(=O)N[C@@H](CCC(N)=O)C(=O)N[C@@H](CCC(N)=O)C(=O)N[C@@H](CC(=O)O)C(=O)N[C@@H](Cc1ccccc1)C(=O)N[C@H](C(=O)N[C@@H](CC(N)=O)C(=O)N[C@@H](Cc1c[nH]c2ccccc12)C(=O)N[C@@H](CC(C)C)C(=O)N[C@@H](CC(C)C)C(=O)N[C@@H](C)C(=O)N[C@@H](CCC(N)=O)C(=O)N[C@@H](CCCCN)C(=O)NCC(=O)N[C@@H](CCCCN)C(=O)N[C@@H](CCCCN)C(=O)N[C@@H](CC(N)=O)C(=O)N[C@@H](CC(=O)O)C(=O)N[C@@H](Cc1c[nH]c2ccccc12)C(=O)N[C@@H](CCCCN)C(=O)N[C@@H](Cc1c[nH]cn1)C(=O)N[C@@H](CC(N)=O)C(=O)N[C@H](C(=O)N[C@H](C(=O)N[C@@H](CCC(N)=O)C(=O)O)[C@@H](C)O)[C@@H](C)CC)C(C)C)[C@@H](C)CC", "target": "Glucagon receptor (GCGR, Homo sapiens, UniProt P47871)", "effect on": "reporter gene", "mode": "agonist", "method": "luciferase", "quantity": "EC50", "result": "> 1000 nM"}
{"SMILES": "Cc1ncc(C(=O)N[C@@H](CCC2CCCCC2)C(=O)N[C@@H](CC(C)C)C(=O)N[C@H](/C=C/S(C)(=O)=O)Cc2ccc(CN)cc2)s1", "target": "PSMB8", "effect on": "enzyme activity", "mode": "inhibitor", "notes": "lysate", "quantity": "IC50", "result": "410 nM"}
{"SMILES": "CCOc1ccc2c(-c3cc(C)nc(Nc4cc(OC)cc(C(F)(F)F)c4)n3)cnn2n1", "target": "Homeodomain-interacting protein kinase 2 (HIPK2, Homo sapiens, UniProt Q9H2X6)", "effect on": "enzyme activity", "mode": "inhibitor", "quantity": "IC50", "result": "> 10000 nM"}
